Screens (PubChem)
Shown are actives, neighbours in structure and some others; about 9.2% of the full set was active somewhere.
Autophagy mod: autophagy modulation, high-content screen | MEF GFP-LC3 puncta imaging; test concentration mostly 10 µM | calls only at 10 µM (by protocol) | hit rate 0.98% among 190,000;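 active means percentage of spot-positive cells more than 3 SD above its plate mean, without a fluorescence outlier flag or 80% toxicity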
Dynein cargo inh: blocks dynein driven cargo transport along microtubules; z-score, hits read low; hit rate 0.47% among 220,000; 3617.4 mouse cells, GR-EGFP nuclear translocation imaging; test concentration mostly 20 µM; stimulated with dexamethasone, 1 µM; hits give low values;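 active means plate z-score of nuclear minus cytoplasmic receptor signal below a set negative limit, without overly bright fluorescence or cell loss, cut at about -3.5 in these data, passing the limit was not always enough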;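 further: z-score of nuclear minus cytoplasmic ring GR-EGFP intensity difference per well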
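Also added – dexamethasone, 1.0 µM final · Buffer or medium – tet-free, stripped-serum medium · Schedule – induction 48 h, compound 1 h, agonist 30 min · Detection – formaldehyde fixation, Hoechst nuclear stain, 10x automated fluorescence imaging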
L major viab: Leishmania major promastigote growth inhibition | Leishmania major promastigotes, resazurin fluorescence viability | inhibition, % at 10 µM | hit rate 9% among 200,000 | AID 1063; in the data active means inhibition above about 50%;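 further: promastigotes grown with compound for 44 hours at 28 °C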
bCat KO growth: beta-catenin-lacking colon tumor cell growth suppression. HCT116 beta-catenin knockout viability, CellTiter-Glo, 60 h; hits give low values. viability, % at 10 µM. hit rate 1.5% among 140,000. AID 818;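 active means viability at or under a set limit, the compound median less 4 SD, cut at about 6% in these data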
PTEN del growth: PTEN-deleted cell growth suppression; HCT116 PTEN-null viability, CellTiter-Glo, 60 h; hits give low values; viability, % at 10 µM; hit rate 1.2% among 140,000;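 active means viability at or below a set limit, 4 SD under the median of all tested compounds, cut at about 3.7% in these data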;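 further: PTEN knockout HCT116 line with beta catenin targeted HCT116 as companion control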
Numbers stand for hits; – = inactive; · = no result given; + = active, no number.

SMILES	Autophagy mod	Dynein cargo inh	L major viab	bCat KO growth	PTEN del growth
CC(C)OCCCNC(=O)c1cc2c(=O)n(C)c3ccccc3c2n1C	–	–	–	–	–
O=C(Nc1ccc(C2SCCS2)cc1)c1ccccc1	·	–	·	·	·
Fc1ccccc1/C=C1\CCCC2=C1NC(=S)NC2c1ccccc1F (centres undefined)	–	–	–	·	·
COc1ccc(/C=C/C(=O)c2cc(Br)ccc2O)cc1OC	–	–	–	·	·
CCOc1ccc(-c2nc(S(=O)(=O)c3ccccc3)c(NCc3cccnc3)o2)cc1	–	–	83	–	–
Cn1c(/C(C#N)=C/c2ccc(-c3ccc(S(N)(=O)=O)cc3)o2)nc2ccccc21	+	–	–	–	–
COc1ccccc1N(CC(=O)N/N=C/c1ccccc1C(=O)O)S(C)(=O)=O	·	–	·	·	·
CC1=CC(C)(C)N(S(=O)(=O)c2ccc(C)cc2)c2ccc(C)cc21	+	–	99.6	–	–
COc1ccccc1Nc1nc2ccc(C)cc2cc1C#N	–	–	–	–	–
CN1CCCN(C(=O)Cc2c(Cl)cccc2Cl)c2nc3ccccc3nc21	–	–	–	–	–
CCn1c(SCC(=O)N/N=C(\C)c2ccncc2)nnc1-c1ccc(C)cc1	·	–	·	·	·
Nc1[nH]n2c(=O)c3c(nc2c1N=Nc1ccc(Cl)cc1)CCCC3	–	–	79.0	–	–
CCN1CCN(CC(O)COc2ccc3c(C)cc(=O)oc3c2)CC1 (centres undefined)	–	–	–	·	·
CC(C)NCC(=O)Nc1c2c(nc3ccccc13)CCC2	·	–	·	·	·
COc1cccc(NC(=S)N/N=C2\CC3CCC2(C)C3(C)C)c1 (centres undefined)	–	–	89	·	·
O=S(=O)(NC1CC1)c1ccc(S(=O)(=O)N2CCCc3ccccc32)cc1	–	–	94.7	–	–
O=C(Nc1cccc(S(=O)(=O)N2CCOCC2)c1)c1cnccn1	–	–	–	·	·
Cc1ccccc1/C=C\c1nc2ccccc2c(=O)n1Cc1ccccc1	–	–	98.7	–	–
COc1cccc(-c2cc3nc(-c4ccccc4)cc(N4CCC5(CC4)OCCO5)n3n2)c1	–	–	63	–	–
CCN(CC)S(=O)(=O)c1cccc(C(=O)Nc2cccc(C)c2)c1	–	–	62	–	–
COc1cc(C=O)ccc1OCCOCCOc1cc(C)ccc1Cl	–	–	73	–	–
O=C1OC(Nc2ccc(F)c([N+](=O)[O-])c2)c2ccccc21 (centres undefined)	·	–	·	·	·
CN1C(=O)C2(c3ccccc31)N(C)CC(c1ccccc1)C21SC(=S)N(Cc2ccco2)C1=O (centres undefined)	–	–	99	–	–
COc1ccccc1CNC(=O)CSc1nc(-c2ccccc2)cn1N	–	–	–	–	–
CC(C)(C)c1cc(CCC(=O)NNC(=S)NC(=O)c2ccccc2)cc(C(C)(C)C)c1O	–	–	97	–	–
SMILES	Autophagy mod	Dynein cargo inh	L major viab	bCat KO growth	PTEN del growth
COC(=O)c1ccc(-c2noc(CN(Cc3ccncc3)CC3CCCO3)n2)cc1 (centres undefined)	–	–	70.5	·	·
Cc1ccc(Nc2c3c(nc4ncnn24)CC(C)CC3)cc1 (centres undefined)	–	–	–	–	–
Cc1ccccc1OCC(=O)Nc1ccccc1N1CCC(C)CC1	–	–	–	·	·
COC(=O)CSc1nc(N)c2c3c(sc2n1)C(c1ccccc1)SC(c1ccccc1)C3 (centres undefined)	–	–	85.2	1.1	0.7
Clc1ccccc1CNc1nc2ccccc2n2cnnc12	·	–	·	·	·
C/C(=N\N1CCN(Cc2ccc(Cl)cc2)CC1)c1ccc([N+](=O)[O-])cc1	·	–	·	·	·
CCc1cccc(NC(=O)C2CCN(S(=O)(=O)c3c(C)noc3C)CC2)c1	–	–	63.6	·	·
Cc1nn(-c2nc3ccccc3[nH]2)c(=O)c2ccccc12	–	–	–	·	·
CCC(C)NCCCOc1c(C)cc(C)cc1Br (centres undefined)	–	–	99	–	–
CCOC(=O)C1CCN(Cc2cnc(Oc3ccc(N)cc3)s2)CC1	–	–	84.4	–	–
CCOC(=O)C1CCN(C(=O)Nc2c(-c3ccccc3)noc2C)CC1	·	–	·	·	·
OC1CCN(C(c2ccc3ncccc3c2)c2nnnn2C2CCCCC2)CC1 (centres undefined)	–	–	–	–	–
COc1ccc(/C=C/CN2CCCC(CCC(=O)NCc3ccc(F)c(F)c3)C2)cc1 (centres undefined)	–	–	80.7	·	·
COc1ccc(C2C3=C(Nc4ncnn42)c2ccccc2CC3)cc1OC (centres undefined)	–	–	–	–	–
O=S(=O)(Nc1cccnc1)c1ccc(Cl)c(C(F)(F)F)c1	–	–	–	–	–
N#Cc1c(SCC(=O)Nc2ccccc2)nsc1SCC(=O)Nc1ccccc1	–	–	–	–	–
Cc1cccc(C2(c3cccc(C)c3)CC2C(=O)Nc2ccc([N+](=O)[O-])cc2O)c1 (centres undefined)	–	–	99	5.9	–
CCOC(=O)c1sc(N)c(C(=O)Nc2ccccc2OC)c1C	–	–	–	·	·
O=C(c1ccccc1)N(Cc1cccnc1)C1(C(=O)Nc2ccccc2)CCCCC1	–	–	–	–	–
O=C(CN1C(=O)CCC1=O)NNc1ccc2ccccc2c1	–	–	96	·	·
O=c1[nH]c(SCCOc2cccc3ccccc23)nc2ccccc12	+	–	–	·	·
O=C(CSc1ncn[nH]1)Nc1ccccc1Sc1ccccc1	–	–	69.8	–	–
CCCCOC(=O)C1=C(C)Nc2ncnn2C1c1cc(OC)ccc1OC (centres undefined)	–	–	–	–	–
COc1ccc(NC(=O)NCCCN2CCN(c3ccccc3F)CC2)cc1	·	–	·	·	·
N#C/C(=C/c1ccc(CNS(=O)(=O)c2ccccc2)o1)C(=O)NCc1ccccc1	–	–	–	–	–
SMILES	Autophagy mod	Dynein cargo inh	L major viab	bCat KO growth	PTEN del growth
COC(=O)c1ccc(-n2c(C)cc(C(=O)COC(=O)CC3Sc4ccccc4NC3=O)c2C)cc1 (centres undefined)	–	–	65.3	–	–
c1ccc(-n2nnnc2Cc2nnnn2-c2ccccc2)cc1	–	–	–	·	·
O=C(CCC1CCCN(C(=O)c2ccc3c(c2)OCO3)C1)N1CCN(c2ccccn2)CC1 (centres undefined)	–	–	–	·	·
COc1cccc(-c2cnc(NCc3cc(Cl)ccc3O)n2C)c1	–	–	63.5	–	–
Cc1cc(S(=O)(=O)N(Cc2ccccc2F)C2CC2)ccc1-n1cnnn1	–	–	100	·	·
O=C(CCN1CCCCCC1)c1ccccc1	–	–	88.2	–	–
CCOC(=O)CSC1=C(C#N)C(c2ccc3c(c2)OCO3)CC(=O)N1 (centres undefined)	–	–	73	–	–
COc1cc(OC)cc(C(=O)N2CCC(N3CCN(c4ccccc4)CC3)CC2)c1	–	–	–	–	–
Cn1c(/C(C#N)=C/Nc2ccccn2)nc2ccccc21	–	–	–	–	–
COc1ccc([C@@H]2C(C#N)=C(N)S[C@@H](c3ccccc3)[C@@H]2[N+](=O)[O-])cc1	–	–	–	–	–
